Experiment [1] relates to Mus musculus. In words: Immuno-adjuvant activity in NIH/OlaHsd mouse assessed as increase in ovalbumin specific […] associated IgG1 production in sera at 0.30 micromol administered subcutaneously on day 1 and as booster dose on day 21 with ovalbumin loaded neutral liposomes and measured 1 week post booster dose by ELISA. The experiment is classed as functional, organism-based. The following applies: dose 0.3 µmol, time 28.0 day. The gist of the method: (§1)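 Groups of 5 female NIH/OlaHsd mice, 2.0–2.5 months old, immunized with ovalbumin-loaded neutral liposomes (10 μg ovalbumin per dose) containing 0.30 μmol adjuvant per dose, plus one booster dose. Serum ovalbumin-specific IgG, IgG1 and IgG2a measured 1 week after the booster. Mean ± SEM of 5 mice.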
(An ELISA detects its analyte on a solid surface through an enzyme-linked reagent.)

Experiment [2] has as its system PBMC. The experiment in a line: Immunostimulatory activity in human PBMC cells assessed as increase in IL-8 production at 2 uM incubated for 18 hrs by flow cytometry analysis. The format is functional, cell-based. The gist of the method: (§2)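 Human PBMCs from healthy donors, 1 × 10^6 cells/mL in RPMI 1640 with 10% FBS, treated with 2 μM compound or 0.1% DMSO, without or with LPS 10 ng/mL, for 18 h at 37 °C. Supernatant cytokines quantified by cytometric bead array (human inflammatory panel) on a flow cytometer against recombinant standards. Four independent donors. Repeated-measures one-way ANOVA with Dunnett.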
For orientation: A flow cytometer gives signals particle by particle.

Experiment [3] has as its system PBMC. The experiment in a line: Immunostimulatory activity in human PBMC cells assessed as increase in LPS-induced IL-1beta production at 2 uM incubated for 18 hrs by flow cytometry analysis. The format is functional, cell-based. In outline: as §2
Experiment [4] has as its system Mus musculus. In words: Immuno-adjuvant activity in NIH/OlaHsd mouse assessed as increase in ovalbumin specific […] associated IgG2a production in sera at 0.30 micromol administered subcutaneously on day 1 and as booster dose on day 21 with ovalbumin loaded neutral liposomes and measured 1 week post booster dose by ELISA. The experiment is classed as functional, organism-based. The following applies: dose 0.3 µmol, time 28.0 day. In outline: as §1

The test system of another experiment is K562. In words: Cytotoxicity against human K562 cells cocultured with human PBMC cells assessed as inhibition of cell proliferation at 100 nM incubated with PBMC cells for 18 hrs followed by co-incubation with K562 cells for 4 hrs by SYTOX blue staining based flow cytometric analysis. The experiment is classed as functional. The gist of the method:
(§3)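 Effector cells are freshly Ficoll-isolated human PBMCs, 4 × 10^5 per well, pretreated 18 h with compound or 0.1% DMSO. CFSE-labelled K562 or MEC1 targets, 1 × 10^4 per well, are then added at 40:1 effector:target ratio and co-incubated 4 h at 37 °C. Dead targets are CFSE+/Sytox blue+ by flow cytometry. Results are relative to vehicle. Duplicates; three (MEC1) or four (K562) independent experiments. One-way ANOVA with Dunnett.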

The test system of experiment [5] is PBMC. The experiment in a line: Immunostimulatory activity in human PBMC cells assessed as increase in LPS-induced IL-8 production at 2 uM incubated for 18 hrs by flow cytometry analysis. The format is functional, cell-based. In outline: as §2
The test system of experiment [6] is PBMC. The experiment in a line: Immunostimulatory activity in human PBMC cells assessed as increase in IL-1beta production at 2 uM incubated for 18 hrs by flow cytometry analysis. The experiment is classed as functional, cell-based. The gist of the method: as §2
Experiment [7] has as its system PBMC. In words: Immunostimulatory activity in human PBMC cells assessed as increase in IL-6 production at 2 uM incubated for 18 hrs by flow cytometry analysis. The format is functional, cell-based. In outline:
as §2

The subject of the next experiment is MEC1. The experiment in a line: Cytotoxicity against human MEC-1 cells cocultured with human PBMC cells assessed as inhibition of cell proliferation at 10 uM incubated with PBMC cells for 18 hrs followed by co-incubation with MEC-1 cells for 4 hrs by SYTOX blue staining based flow cytometric analysis. The experiment is classed as functional. In outline: as §3

The next experiment relates to BMDC. The experiment in a line: Induction of mouse BMDC-mediated ovalbumin specific CD4+ T cell activation assessed as increase in CD25 expression at 10 uM incubated for 72 hrs by CFSE staining based flow cytometric analysis. The format is functional. The gist of the method: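 BMDCs from C57BL/6 mouse tibia (7 days in GM-CSF 20 ng/mL, >90% CD11c+) pulsed 18 h with compound (1 or 10 μM) plus ovalbumin 50 μg/mL, then washed. They were cocultured 72 h with CFSE-labelled naive OT-II CD4+ T cells. CD25+/CFSE-low fraction of live Thy1.2+CD4+ cells read by flow cytometry; supernatant cytokines also measured. Duplicates of two independent experiments.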

The values that follow come from ChEMBL document CHEMBL5038594, “Structural Fine-Tuning of Desmuramylpeptide NOD2 Agonists Defines Their In Vivo Adjuvant Activity” (J Med Chem, 2021).

SMILES strings stand for the structures. Active and inactive are the calls of the source. The calls are words filed in the database; no cut-off is given here.

`CCCCCCCCCCCCCCCCCC(=O)Oc1ccc(/C=C/C(=O)NCC(=O)N[C@H](C(=O)N[C@H](CCC(=O)OCC)C(=O)OCC)C(C)C)cc1OC`: the result with Mus musculus [1], in the experiment on PBMC [3], in the experiment on Mus musculus [4], with PBMC [5], in the experiment on MEC1 and with BMDC was Active. Moreover, the outcome in the experiment with PBMC [2], in the experiment on K562, with PBMC [6] and in the experiment on PBMC [7] was inactive.
